Where a SMILES comes first, the peptide text is derived from it. The star is where a group is joined. X1 = C[C@]12CC[C@@H]3c4ccc(OCC(=O)*)cc4CC[C@H]3[C@@H]1CCC2O
Columns and labels:
[1] = test system: Mus musculus; assay: Effect on uterus weight in mouse at 0.1103 mmol/kg, po; type: functional
[2] = test system: Mus musculus; assay: Effect on mineral content in mouse at 0.1103 mmol/kg, po; type: functional
How it was run: (§1)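 Female Kuiming mice (7 weeks old, 30.7 ± 3.1 g) under abdominal OVX, sham group abdominorotomy only. From day 5 after surgery, dosed orally once daily for 4 weeks at 110.3 × 10-3 mmol/kg in 0.5% CMC (0.2 mL), vehicle group CMC alone. Blood drawn retro-orbitally, then left femur and organs removed under pentobarbital (40.0 mg/kg, i.p.).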

[3] = test system: Mus musculus; assay: Effect on serum phosphorous level in mouse at 0.055 mmol/kg, ip; type: functional
How it was run: (§2)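 Dose-response in OVX Kuiming mice, i.p. daily for 4 weeks in 0.5% CMC at 11.03, 55.15 or 110.3 × 10-3 mmol/kg. Serum from retro-orbital blood (3000 g, 20 min). Calcium by o-methylphenolphthalein complexone, phosphorus by molybdenum blue, ALP by activity on disodium phenylphosphate. n = 12, ANOVA.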

[4] = test system: Mus musculus; assay: Effect on serum calcium level in mouse at 0.055 mmol/kg, ip; type: functional; how it was run: as §2
[5] = test system: Mus musculus; assay: Effect on uterus weight in mouse at 0.011 mmol/kg, ip; type: functional
How it was run: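 Dose study in abdominally ovariectomized female Kuiming mice (30.7 ± 3.1 g). Daily i.p. dosing in aqueous 0.5% CMC from day 5 after surgery for 4 weeks, at 110.3, 55.15 or 11.03 × 10-3 mmol/kg. Liver, lung, spleen and uterus were removed after pentobarbital euthanasia and weighed. n = 12, ANOVA, p < 0.05.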

[6] = test system: Mus musculus; assay: Effect on dry weight of femurs in recipient mouse at 0.055 mmol/kg, ip; type: functional, Femur
How it was run: (§3)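 Dose-response in OVX Kuiming mice, i.p. daily for 4 weeks in 0.5% CMC at 11.03, 55.15 or 110.3 × 10-3 mmol/kg. Left femur: length, then defatting, drying at 120 °C for 6 h (dry weight), ashing at 800 °C for 8 h. Ash/dry ratio gives mineral content. Ash Ca and P measured colorimetrically. Liver, lung and spleen weighed directly. n = 12, ANOVA.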

[7] = test system: Mus musculus; assay: Effect on femur length in recipient mouse at 0.055 mmol/kg, ip; type: functional; how it was run: as §3
[8] = test system: Mus musculus; assay: Effect on mineral content in ovariectomized mouse at 0.1103 mmol/kg, ip once daily for 4 weeks; type: functional
How it was run: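 Female Kuiming mice (7 weeks, 30.7 ± 3.1 g) ovariectomized, sham group abdominorotomy. From day 5, i.p. once daily for 4 weeks at 110.3 × 10-3 mmol/kg in 0.5% CMC. Left femur cleaned, length measured, defatted in chloroform-methanol (2:1, 2 × 3 h), dried 120 °C 6 h for dry weight, ashed 800 °C 8 h. Mineral content = ash/dry weight. Ash dissolved in 6 N HCl and diluted. Ca by o-methylphenolphthalein complexone, P by molybdenum blue. Lungs and livers weighed directly.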

[9] = test system: Mus musculus; assay: Effect on phosphorus level in mouse at 0.110 mmol/kg, po; type: functional; how it was run: as §1
[10] = test system: Mus musculus; assay: Effect on calcium level in mouse femur at 0.055 mmol/kg, ip; type: functional; how it was run: as §3
[11] = test system: Mus musculus; assay: Effect on lenght of femur in mouse at 0.110 mmol/kg, po; type: functional; how it was run: as §1
[12] = test system: Mus musculus; assay: Effect on calcium level in mouse femur at 0.011 mmol/kg, ip; type: functional; how it was run: as §3
[13] = test system: Mus musculus; assay: Effect on calcium level in mouse at 0.1103 mmol/kg, po; type: functional; how it was run: as §1
[14] = test system: Mus musculus; assay: Effect on spleen weight in ovariectomized mouse at 0.1103 mmol/kg, ip once daily for 4 weeks; type: functional
How it was run: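 Female Kuiming mice (7 weeks old, 30.7 ± 3.1 g), abdominal OVX under pentobarbital (40.0 mg/kg i.p.). From day 5 after surgery, i.p. injection once daily for 4 weeks, compound in aqueous 0.5% CMC prepared just before use. The day after the last dose, mice were anesthetized and killed, and lungs, livers, spleens and uteri were removed and weighed directly. n = 12, ANOVA, p < 0.05.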

[15] = test system: Mus musculus; assay: Effect on serum ALP level in mouse at 0.011 mmol/kg, ip; type: functional; how it was run: as §2
[16] = test system: Mus musculus; assay: Effect on phosphorous level in mouse femur at 0.011 mmol/kg, ip; type: functional; conditions: in the assay text read “0.11 mmol/kg” for “0.011 mmol/kg”; how it was run: as §3
[17] = test system: Mus musculus; assay: Effect on femur ash weight in mouse at 0.1103 mmol/kg, po; type: functional; how it was run: as §1
[18] = test system: Mus musculus; assay: Effect on liver weight in mouse at 0.1103 mmol/kg, po; type: functional; how it was run: as §1
[19] = test system: Mus musculus; assay: Effect on serum ALP level in mouse at 0.1103 mmol/kg, po; type: functional
How it was run: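 Oral OVX Kuiming mouse model, dosed daily for 4 weeks at 110.3 × 10-3 mmol/kg in 0.5% CMC. Retro-orbital blood stood 30 min at room temperature and was spun at 3000 g for 20 min. Serum kept at -20 °C. Calcium read by o-methylphenolphthalein complexone, phosphorus by molybdenum blue, ALP by activity on disodium phenylphosphate substrate.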

[20] = test system: Mus musculus; assay: Effect on lung weight in mouse at 0.011 mmol/kg, ip; type: functional; how it was run: as §3
[21] = test system: Mus musculus; assay: Effect on dry weight of femur in recipient mouse at 0.011 mmol/kg, ip; type: functional; how it was run: as §3

Structure (SMILES) | Activity [1] [mg] | Ratio [2] [%] | Activity [3] [mmol/L] | Activity [4] [mmol/L] | Activity [5] [mg] | Activity [6] [mg] | Activity [7] [cm] | Ratio [8] | Activity [9] [%] | Activity [10] [%] | Activity [11] [cm] | Activity [12] [%] | Activity [13] [%] | Activity [14] [mg] | Activity [15] [U/L] | Activity [17] [mg] | Activity [18] [g] | Activity [19] [U/L] | Activity [20] [mg] | Activity [21] [mg] | also measured
C[C@]12CC[C@@H]3c4ccc(OCC(=O)N[C@@H](CCCNC(=N)N)C(=O)NCC(=O)N[C@@H](CC(=O)O)C(=O)N[C@@H](Cc5ccccc5)C(=O)O)cc4CC[C@H]3[C@@H]1CCC2O (stereo partly specified) (X1-RGDF-OH) | 47.5 | 52.5 | 1.602 | 2.04 | 60.6 | 53.9 | 1.624 | 0.585 | 25.532 | 54.493 | 1.626 | 42.9 | 53.001 | 131 | 38.6 | 28.7 | 1.339 | 33.7 | 174 | 46.9 | Activity [16]: 25.46%
CC(C)[C@H](NC(=O)[C@H](CC(=O)O)NC(=O)CNC(=O)[C@H](CCCNC(=N)N)NC(=O)COc1ccc2c(c1)CC[C@@H]1[C@@H]2CC[C@]2(C)C(O)CC[C@@H]12)C(=O)O (stereo partly specified) (X1-RGDV-OH) | 40.7 | 51.9 | 1.586 | 2.084 | 55.7 | 57.5 | 1.643 | 0.63 | 24.997 | 57.13 | 1.614 | 42.1 | 52.197 | 132 | 38.5 | 33.7 | 1.337 | 34.521 | 188 | 50.9 | 
C[C@]12CC[C@@H]3c4ccc(OCC(=O)N[C@@H](CCCNC(=N)N)C(=O)NCC(=O)N[C@@H](CC(=O)O)C(=O)N[C@@H](CO)C(=O)O)cc4CC[C@H]3[C@@H]1CCC2O (stereo partly specified) (X1-RGDS-OH) | 43.2 | 52.2 | 1.607 | 2.047 | 52.8 | 56.3 | 1.622 | 0.582 | 24.994 | 52.1 | 1.635 | 41.5 | 51.988 | 124 | 40.3 | 30.4 | 1.329 | 35.211 | 181 | 48.8 | 
